Source: ChEMBL document CHEMBL3526153, “Metabolism of gambogic acid in rats: a rare intestinal metabolic pathway responsible for its final disposition” (Drug Metab Dispos, 2011)

What was measured:
[1] = Retention time of the compound in Sprague-Dawley rat bile treated with gambogic acid at 4 mg/kg, iv measured over 24 hrs by LC-DAD-MS/MS analysis; assay type: ADME, organism-based; parameters: dose 4 mg/kg, route intravenous; details: in vivo
In short: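 SD rats, n=4, bile-duct cannulated under chloral hydrate and allowed 1 h recovery. GA 4 mg/kg i.v.; bile collected on ice, pooled 0–24 h. C18 LC-DAD-MS/MS at 0.25 mL/min with acetonitrile gradient (38% to 80%) in 10 mM ammonium acetate, 40 °C, negative ESI.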

Liver microsome = experiment: Drug level in rat liver microsomes treated with gambogic acid at 50 uM preincubated for 10 mins followed by NADPH addition measured after 2 hrs in presence of GSH; assay type: ADME
In short: (§1)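 GA 50 μM in 1.0 mL 0.1 M PBS pH 7.4 with GSH 5.0 mM and NADPH 6.0 mM (final). Line 7 uses rat liver microsomes 1.0 mg/mL; line 2 omits microsomes. Preincubated 10 min at 37 °C, started with NADPH, run 2 h at 37 °C, duplicate. Quenched with ice-cold acetonitrile and dried. LC-MS/MS in negative ESI, isocratic 65% acetonitrile / 10 mM ammonium acetate.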

[2] = Drug level in PBS buffer treated with gambogic acid at 50 uM preincubated for 10 mins followed by NADPH addition measured after 2 hrs in presence of GSH and absence of liver microsomes; assay type: physicochemical; in short: as §1

Retention_time [1]: 5.7 min
Drug metabolism (Liver microsome): metabolite_detected
Drug metabolism [2]: metabolite_detected
Structure (SMILES): CC(C)=CCC[C@]1(C)C=Cc2c(O)c3c(c(CC=C(C)C)c2O1)O[C@]12C(C3=O)C(SC[C@H](NC(=O)CC[C@H](N)C(=O)O)C(=O)NCC(=O)O)[C@@H]3C[C@H]1C(C)(C)O[C@@]2(C/C=C(/C)C(=O)O)C3=O (stereo partly drawn)
